What all share (type): functional
What all share (parameters): scale not given: the % may be the effect or the level left

In assay [1] the test system is Plasmodium berghei. As to the kind of experiment: Antimalarial activity against Plasmodium berghei infected in CD1 mouse assessed as decrease in parasitemia at 20 mg/kg, po administered using Na2CO3 vehicle measured on day 4 relative to control. The procedure, abridged: (§1)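 Peters' standard 4-day suppressive test in male CD-1 mice infected with Plasmodium berghei by intraperitoneal injection. Compound given orally at 20 mg/kg, with 5 mice per group. Read-out is % parasite clearance on day 4. Vehicles were SSV (often as suspensions), DET (fully dissolved) or sodium carbonate solution, as specified in each line.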

Assay [2] relates to Plasmodium berghei. As to the kind of experiment: Antimalarial activity against Plasmodium berghei infected in CD1 mouse assessed as decrease in parasitemia at 20 mg/kg, po administered using standard suspension vehicle measured on day 4 relative to control. The procedure, abridged: as §1
The subject of assay [3] is Plasmodium berghei. As to the kind of experiment: Antimalarial activity against Plasmodium berghei infected in CD1 mouse assessed as decrease in parasitemia at 20 mg/kg, po administered using 5% DMSO and 5% EtOH in tetraglycol vehicle measured on day 4 relative to control. The gist of the method:
as §1

Take `Cc1c(-c2ccc(Cc3ccc(OC(F)(F)F)cc3)cc2)nc2cc(Cl)ccc2c1OP(=O)(O)O`: in the assay with Plasmodium berghei [1], the Activity amounted to 100%.
On to `Cc1c(-c2ccc(Cc3ccc(OC(F)(F)F)cc3)cc2)nc2cc(Cl)ccc2c1OC(=O)N1CCOCC1`, for which, in the assay with Plasmodium berghei [1], the Activity is reported as 100%.
With `O=C1C(O)=C([C@H]2CC[C@H](c3ccc(Cl)cc3)CC2)C(=O)c2ccccc21` [ATOVAQUONE], the Activity with Plasmodium berghei [2] and in the assay on Plasmodium berghei [3] was 100% each time.

The record behind these values is ChEMBL document CHEMBL2029239, “Identification, design and biological evaluation of bisaryl quinolones targeting Plasmodium falciparum type II NADH:quinone oxidoreductase (PfNDH2)” (J Med Chem, 2012).
